{"source": "ChEMBL document CHEMBL4229344", "about": "(Eur J Med Chem, 2018)", "key": {"[1]": {"target": "Calcium/calmodulin-dependent protein kinase type II subunit delta (Homo sapiens) (UniProt Q13557)", "experiment": "Binding affinity to wild-type human partial length CAMK2D (M1 to E329 residues) expressed in bacterial expression system assessed as residual binding level at 1 uM by Kinomescan method relative to control"}, "[2]": {"target": "Tyrosine-protein kinase HCK (Homo sapiens) (UniProt P08631)", "experiment": "Binding affinity to wild-type human full length HCK (M22 to P526 residues) expressed in bacterial expression system assessed as residual binding level at 1 uM by Kinomescan method relative to control", "how_it_was_run": "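KINOMEscan competition binding against 468 purified kinases/mutants, test compound at 1 µM; residual binding relative to control.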"}, "[3]": {"target": "Serine/threonine-protein kinase 10 (Homo sapiens) (UniProt O94804)", "experiment": "Binding affinity to wild-type human partial length LOK (E16 to V314 residues) expressed in bacterial expression system assessed as residual binding level at 1 uM by Kinomescan method relative to control", "how_it_was_run": "(§1)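 Kinome-wide competition binding screen against a panel of 468 purified kinases/mutants, with the test compound at a single concentration of 1 μM. Read-out is the relative binding activity of each kinase in the presence of compound.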"}, "[4]": {"target": "Cyclin-dependent kinase 18 (Homo sapiens) (UniProt Q07002)", "experiment": "Binding affinity to wild-type human full length PCTK3 (M3 to F474 residues) expressed in bacterial expression system assessed as residual binding level at 1 uM by Kinomescan method relative to control", "how_it_was_run": "(§2)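 Single-concentration KINOMEscan (DiscoverX) binding screen at 1 μM against a panel of 468 purified kinases and mutants. The read-out is binding relative to control.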"}, "[5]": {"target": "Rhodopsin kinase GRK7 (Homo sapiens) (UniProt Q8WTQ7)", "experiment": "Binding affinity to wild-type human full length GRK7 (M1 to L553 residues) expressed in mammalian expression system assessed as residual binding level at 1 uM by Kinomescan method relative to control", "how_it_was_run": "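Single-concentration (1 μM) competition-binding screen run by KINOMEscan against a panel of 468 purified kinases and mutants. The read-out is the relative binding activity of the test compound to each kinase.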"}, "[6]": {"test_system": "ALK tyrosine kinase receptor (Homo sapiens), Q9UM73 [L1196M]", "sequence (Q9UM73 whole entry L1196M, looked up, the tested form may be a part)": "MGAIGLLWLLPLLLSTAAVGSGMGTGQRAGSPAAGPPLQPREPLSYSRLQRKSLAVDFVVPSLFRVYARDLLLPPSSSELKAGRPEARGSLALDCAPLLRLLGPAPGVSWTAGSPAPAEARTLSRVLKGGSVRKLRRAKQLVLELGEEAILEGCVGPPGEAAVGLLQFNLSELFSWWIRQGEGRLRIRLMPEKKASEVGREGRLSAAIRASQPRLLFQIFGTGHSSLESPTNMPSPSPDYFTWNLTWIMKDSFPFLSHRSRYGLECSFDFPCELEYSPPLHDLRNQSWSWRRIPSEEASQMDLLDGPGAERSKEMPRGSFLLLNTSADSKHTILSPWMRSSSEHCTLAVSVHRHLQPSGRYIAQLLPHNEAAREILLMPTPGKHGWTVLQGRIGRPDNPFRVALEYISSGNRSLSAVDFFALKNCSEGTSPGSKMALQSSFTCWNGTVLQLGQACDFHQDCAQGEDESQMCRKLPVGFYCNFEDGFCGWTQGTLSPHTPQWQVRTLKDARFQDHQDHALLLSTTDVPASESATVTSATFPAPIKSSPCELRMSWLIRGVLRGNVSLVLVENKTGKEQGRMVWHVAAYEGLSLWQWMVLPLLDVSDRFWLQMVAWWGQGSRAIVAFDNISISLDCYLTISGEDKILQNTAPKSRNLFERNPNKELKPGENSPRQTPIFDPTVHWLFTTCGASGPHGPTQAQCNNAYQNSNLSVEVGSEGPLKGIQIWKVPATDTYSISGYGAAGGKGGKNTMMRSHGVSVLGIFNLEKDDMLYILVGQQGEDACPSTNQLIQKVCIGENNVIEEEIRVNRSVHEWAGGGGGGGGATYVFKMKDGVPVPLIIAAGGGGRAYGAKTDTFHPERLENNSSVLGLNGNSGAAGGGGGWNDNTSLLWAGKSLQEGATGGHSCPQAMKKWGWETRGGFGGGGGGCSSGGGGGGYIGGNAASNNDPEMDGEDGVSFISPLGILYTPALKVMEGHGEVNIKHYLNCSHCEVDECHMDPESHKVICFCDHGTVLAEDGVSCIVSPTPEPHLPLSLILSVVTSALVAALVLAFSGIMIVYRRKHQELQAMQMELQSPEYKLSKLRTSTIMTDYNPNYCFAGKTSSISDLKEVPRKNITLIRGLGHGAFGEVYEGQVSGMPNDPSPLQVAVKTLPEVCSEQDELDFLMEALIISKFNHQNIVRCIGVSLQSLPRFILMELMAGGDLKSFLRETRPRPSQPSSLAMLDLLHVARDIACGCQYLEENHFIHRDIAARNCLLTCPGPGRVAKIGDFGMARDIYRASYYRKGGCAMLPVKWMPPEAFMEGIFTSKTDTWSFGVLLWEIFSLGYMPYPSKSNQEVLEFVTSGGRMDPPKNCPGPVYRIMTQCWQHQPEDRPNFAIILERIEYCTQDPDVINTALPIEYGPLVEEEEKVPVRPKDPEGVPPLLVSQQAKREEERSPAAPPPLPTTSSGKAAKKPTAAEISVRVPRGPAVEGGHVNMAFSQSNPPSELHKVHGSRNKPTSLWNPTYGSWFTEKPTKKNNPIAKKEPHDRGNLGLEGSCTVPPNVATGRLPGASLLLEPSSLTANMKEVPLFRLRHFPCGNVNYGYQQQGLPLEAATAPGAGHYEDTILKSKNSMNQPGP", "experiment": "Binding affinity to wild-type human partial length ALK L1196M mutant (I1088 to E1409 residues) expressed in mammalian expression system assessed as residual binding level at 1 uM by Kinomescan method relative to control", "how_it_was_run": "as §2"}, "[7]": {"target": "Peripheral plasma membrane protein CASK (Homo sapiens) (UniProt O14936)", "sequence (O14936 whole entry, the tested form may be a part)": "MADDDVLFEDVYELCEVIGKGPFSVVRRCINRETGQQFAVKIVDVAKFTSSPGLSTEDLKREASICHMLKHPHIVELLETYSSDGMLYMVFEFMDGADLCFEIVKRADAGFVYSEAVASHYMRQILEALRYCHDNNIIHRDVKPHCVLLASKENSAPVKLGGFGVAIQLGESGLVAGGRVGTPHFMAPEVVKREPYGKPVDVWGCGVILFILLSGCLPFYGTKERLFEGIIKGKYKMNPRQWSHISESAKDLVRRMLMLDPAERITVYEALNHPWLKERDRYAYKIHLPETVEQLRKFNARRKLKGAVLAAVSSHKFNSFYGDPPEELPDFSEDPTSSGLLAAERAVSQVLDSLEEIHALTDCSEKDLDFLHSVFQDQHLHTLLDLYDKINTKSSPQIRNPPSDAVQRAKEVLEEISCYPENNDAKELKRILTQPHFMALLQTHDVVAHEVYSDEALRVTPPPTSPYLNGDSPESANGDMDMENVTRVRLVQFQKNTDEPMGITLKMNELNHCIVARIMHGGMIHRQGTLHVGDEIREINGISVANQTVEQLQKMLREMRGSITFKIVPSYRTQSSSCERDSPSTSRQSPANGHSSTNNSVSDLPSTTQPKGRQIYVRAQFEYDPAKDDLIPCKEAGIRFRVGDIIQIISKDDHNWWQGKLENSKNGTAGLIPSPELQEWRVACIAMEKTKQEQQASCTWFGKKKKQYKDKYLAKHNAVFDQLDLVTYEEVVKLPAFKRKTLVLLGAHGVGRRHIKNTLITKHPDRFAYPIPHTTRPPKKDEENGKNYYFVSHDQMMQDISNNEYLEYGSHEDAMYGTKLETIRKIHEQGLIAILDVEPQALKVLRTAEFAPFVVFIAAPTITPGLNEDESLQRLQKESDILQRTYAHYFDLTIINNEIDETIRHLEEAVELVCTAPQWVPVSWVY", "experiment": "Binding affinity to wild-type human partial length CASK (M1 to H315 residues) expressed in mammalian expression system assessed as residual binding level at 1 uM by Kinomescan method relative to control", "how_it_was_run": "as §1"}, "[8]": {"target": "Serine/threonine-protein kinase TAO3 (Homo sapiens) (UniProt Q9H2K8)", "experiment": "Binding affinity to wild-type human partial length TAOK3 (M1 to T316 residues) expressed in mammalian expression system assessed as residual binding level at 1 uM by Kinomescan method relative to control"}, "[9]": {"target": "Insulin receptor-related protein (Homo sapiens) (UniProt P14616)", "sequence (P14616 27-742 limits assumed)": "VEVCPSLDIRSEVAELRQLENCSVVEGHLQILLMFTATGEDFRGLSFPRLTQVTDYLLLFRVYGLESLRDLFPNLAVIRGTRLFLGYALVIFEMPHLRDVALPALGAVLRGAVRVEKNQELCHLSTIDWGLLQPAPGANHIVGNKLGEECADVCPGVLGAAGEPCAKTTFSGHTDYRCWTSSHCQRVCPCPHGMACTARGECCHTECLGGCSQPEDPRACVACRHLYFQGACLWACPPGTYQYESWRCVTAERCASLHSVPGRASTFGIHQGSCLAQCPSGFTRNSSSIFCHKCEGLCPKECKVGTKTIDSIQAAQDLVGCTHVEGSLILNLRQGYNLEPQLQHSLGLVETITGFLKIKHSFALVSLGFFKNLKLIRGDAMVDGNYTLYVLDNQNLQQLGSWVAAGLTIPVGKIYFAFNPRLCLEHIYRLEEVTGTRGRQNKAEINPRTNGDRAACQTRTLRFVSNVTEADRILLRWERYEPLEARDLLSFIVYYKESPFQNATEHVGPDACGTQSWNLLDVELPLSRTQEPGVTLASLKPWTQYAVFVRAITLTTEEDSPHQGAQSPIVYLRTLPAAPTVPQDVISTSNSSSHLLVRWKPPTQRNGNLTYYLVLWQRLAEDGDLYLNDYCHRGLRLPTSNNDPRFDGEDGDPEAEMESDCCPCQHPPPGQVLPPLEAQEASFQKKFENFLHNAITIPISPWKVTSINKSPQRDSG", "sequence (P14616 747-1297 limits assumed)": "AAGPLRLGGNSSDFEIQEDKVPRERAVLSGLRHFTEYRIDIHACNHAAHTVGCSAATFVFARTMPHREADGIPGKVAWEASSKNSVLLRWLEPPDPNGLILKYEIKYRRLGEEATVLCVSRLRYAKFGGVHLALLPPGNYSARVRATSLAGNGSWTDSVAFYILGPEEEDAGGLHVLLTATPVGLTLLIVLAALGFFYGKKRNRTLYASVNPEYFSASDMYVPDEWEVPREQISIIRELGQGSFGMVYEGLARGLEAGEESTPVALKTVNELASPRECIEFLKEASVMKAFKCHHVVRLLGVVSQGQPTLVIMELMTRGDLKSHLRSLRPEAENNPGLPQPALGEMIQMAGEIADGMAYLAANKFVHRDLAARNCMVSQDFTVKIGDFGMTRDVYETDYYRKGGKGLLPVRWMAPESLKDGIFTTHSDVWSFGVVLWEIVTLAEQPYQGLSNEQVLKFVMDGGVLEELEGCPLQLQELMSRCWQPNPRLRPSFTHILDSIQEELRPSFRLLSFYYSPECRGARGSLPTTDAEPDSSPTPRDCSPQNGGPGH", "experiment": "Binding affinity to wild-type human partial length INSRR (R950 to E1278 residues) expressed in bacterial expression system assessed as residual binding level at 1 uM by Kinomescan method relative to control"}, "[10]": {"test_system": "Phosphatidylinositol 4,5-bisphosphate 3-kinase catalytic subunit alpha isoform (Homo sapiens), P42336 [I800L]", "experiment": "Binding affinity to human partial length PIK3CA I800L mutant (R108 to N1068 residues) expressed in mammalian expression system assessed as residual binding level at 1 uM by Kinomescan method relative to control", "how_it_was_run": "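Kinome-wide single-concentration binding screen (KINOMEscan) at 1 μM against a panel of 468 purified kinases and mutants. Read-out is relative binding of each kinase compared with control. Selectivity across the panel was summarised as an S(10) score.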"}, "[11]": {"target": "Serine/threonine-protein kinase/endoribonuclease IRE1 (Homo sapiens) (UniProt O75460)", "sequence (O75460 19-977 limits assumed)": "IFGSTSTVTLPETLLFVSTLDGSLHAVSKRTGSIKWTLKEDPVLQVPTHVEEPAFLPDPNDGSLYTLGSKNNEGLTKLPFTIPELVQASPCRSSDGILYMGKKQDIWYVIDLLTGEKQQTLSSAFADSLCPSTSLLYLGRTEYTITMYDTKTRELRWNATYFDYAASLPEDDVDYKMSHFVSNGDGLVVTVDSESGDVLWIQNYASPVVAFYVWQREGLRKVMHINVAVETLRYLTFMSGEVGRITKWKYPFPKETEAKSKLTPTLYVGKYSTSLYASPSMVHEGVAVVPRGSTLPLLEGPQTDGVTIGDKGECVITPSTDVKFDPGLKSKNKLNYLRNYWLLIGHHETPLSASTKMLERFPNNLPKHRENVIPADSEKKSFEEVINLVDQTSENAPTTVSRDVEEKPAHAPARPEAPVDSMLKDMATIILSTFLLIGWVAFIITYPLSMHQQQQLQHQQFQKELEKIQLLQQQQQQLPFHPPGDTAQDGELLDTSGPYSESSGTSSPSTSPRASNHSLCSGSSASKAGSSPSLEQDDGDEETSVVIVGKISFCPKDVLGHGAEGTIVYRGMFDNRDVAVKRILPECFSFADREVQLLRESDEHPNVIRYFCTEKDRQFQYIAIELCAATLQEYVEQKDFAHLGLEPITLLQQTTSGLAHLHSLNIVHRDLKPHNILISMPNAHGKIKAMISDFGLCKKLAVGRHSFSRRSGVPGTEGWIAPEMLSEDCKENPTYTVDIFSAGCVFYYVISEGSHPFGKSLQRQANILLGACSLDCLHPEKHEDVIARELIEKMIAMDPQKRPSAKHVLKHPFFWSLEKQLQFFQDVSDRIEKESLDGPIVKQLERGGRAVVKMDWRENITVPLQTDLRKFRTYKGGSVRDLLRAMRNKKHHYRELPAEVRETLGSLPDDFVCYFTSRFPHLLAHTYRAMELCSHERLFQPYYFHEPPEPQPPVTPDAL", "experiment": "Binding affinity to wild-type human partial length ERN1 (S551 to E852 residues) expressed in mammalian expression system assessed as residual binding level at 1 uM by Kinomescan method relative to control"}, "Mus musculus": {"test_system": "Mus musculus", "experiment": "Toxicity in NOD-SCID mouse engrafted with human EOL-1 cells assessed as change in body weight at 30 mg/kg/day, ip administered 3 weeks post cell inoculation", "format": "organism-based", "details": "in vivo, 504 h"}, "[12]": {"target": "Non-receptor tyrosine-protein kinase TYK2 (Homo sapiens) (UniProt P29597)", "experiment": "Binding affinity to wild-type human partial length TYK2 JH2 pseudokinase domain (G556 to D888 residues) expressed in mammalian expression system assessed as residual binding level at 1 uM by Kinomescan method relative to control"}, "[13]": {"target": "Serine/threonine-protein kinase MARK1 (Homo sapiens) (UniProt Q9P0L2)", "experiment": "Binding affinity to wild-type human partial length MARK1 (Q30 to T341 residues) expressed in bacterial expression system assessed as residual binding level at 1 uM by Kinomescan method relative to control"}}}
{"smiles": "Cc1ccc(NC(=O)c2ccc(CN(CCN(C)C)C(=O)c3cccnc3)cc2)cc1Nc1nccc(-c2cccnc2)n1", "values": [{"measurement": "Activity", "setting": "[1]", "result": 100, "unit": "%"}, {"measurement": "Activity", "setting": "[2]", "result": 83, "unit": "%"}, {"measurement": "Activity", "setting": "[3]", "result": 28, "unit": "%"}, {"measurement": "Activity", "setting": "[4]", "result": 95, "unit": "%"}, {"measurement": "Activity", "setting": "[5]", "result": 100, "unit": "%"}, {"measurement": "Activity", "setting": "[6]", "result": 100, "unit": "%"}, {"measurement": "Activity", "setting": "[7]", "result": 87, "unit": "%"}, {"measurement": "Activity", "setting": "[8]", "result": 100, "unit": "%"}, {"measurement": "Activity", "setting": "[9]", "result": 96, "unit": "%"}, {"measurement": "Activity", "setting": "[10]", "result": 79, "unit": "%"}, {"measurement": "Activity", "setting": "[11]", "result": 96, "unit": "%"}, {"measurement": "Activity", "setting": "Mus musculus", "result": "Non-Toxic"}, {"measurement": "Activity", "setting": "[12]", "result": 91, "unit": "%"}, {"measurement": "Activity", "setting": "[13]", "result": 97, "unit": "%"}]}
